pIC50: −log10 of the molar value.
Key:
[1] = Half life in mouse liver microsomes at 10 uM preincubated for 5 mins followed by NADPH addition by LC-MS/MS analysis; format: ADME, Microsome
Procedure, shortened: (§1)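 Compound at 10 µM preincubated 5 min at 37 °C with human or mouse liver microsomes (0.5 mg/mL) in 100 mM phosphate, pH 7.4. Reaction started with 1 mM NADPH, stopped with cold acetonitrile, centrifuged and analysed by LC-MS/MS.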

HCT-116 = test: Effect on CDC37 expression in human HCT116 cells at 10 uM measured up to 48 hrs by Western blot analysis; format: cell-based; settings: hct-116, 48 h
Procedure, shortened: (§2)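 HCT116 cells treated with 0, 1, 5 or 10 µM for 24 h, or with 10 µM for 0, 4, 12, 24 or 48 h. Lysates separated by SDS-PAGE and blotted. Membranes blocked in 5% milk, primary antibodies overnight at 4 °C, HRP secondaries, chemiluminescent detection.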

[2] = Cmax in plasma of human HCT116 cells xenografted BALB/c mouse at 80 mg/kg, po administered as single dose by LC-MS/MS analysis; format: ADME, organism-based; parameters: dose 80 mg/kg, route oral
Procedure, shortened: (§3)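 Tumour-bearing mice (n = 6 per group) given one oral dose of 80 mg/kg. Blood and tumour collected into heparinized tubes at 0, 0.25, 0.5, 1, 2, 4, 8, 12 and 24 h. Plasma obtained by centrifugation at 3000 rpm for 10 min. Samples stored at -80 °C and quantified by LC-MS/MS.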

[3] = Tmax in tumor of human HCT116 cells xenografted BALB/c mouse at 80 mg/kg, po administered as single dose by LC-MS/MS analysis; format: ADME, organism-based, Neoplasm
Procedure, shortened: (§4)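 HCT116-xenografted mice (n = 6 per group) received a single oral 80 mg/kg dose. Blood and tumor were sampled at 0 to 24 h. Plasma was obtained by centrifugation at 3000 rpm for 10 min. Samples were stored at −80 °C and quantified by LC-MS/MS.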

[4] = Cmax in tumor of human HCT116 cells xenografted BALB/c mouse at 80 mg/kg, po administered as single dose by LC-MS/MS analysis; format: ADME, organism-based, Neoplasm; parameters: dose 80 mg/kg, route oral; procedure, shortened: as §3
A549 = test: Antiproliferative activity against human A549 cells measured after 72 hrs by CCK8 assay; format: functional, cell-based; settings: A549, 72 h
Procedure, shortened: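 Cells grown in RPMI 1640 with 10% FBS at 37 °C, 5% CO2; STR-authenticated and mycoplasma-checked. Seeded at 3000-5000 cells/well and left 24 h. Serial compound dilutions added for 72 h, with matched DMSO as control. Viability read by CCK8 kit using the standard protocol. IC50 values derived from at least three parallel experiments.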

[5] = Half life in human liver microsomes at 10 uM preincubated for 5 mins followed by NADPH addition by LC-MS/MS analysis; format: ADME, Microsome; procedure, shortened: as §1
[6] = Effect on HSP70 in human HCT116 cells up to 10 uM measured after 24 hrs by Western blot analysis; format: cell-based; procedure, shortened: as §2
[7] = Stability of the compound in human plasma assessed as parent compound remaining at 1 uM measured after 90 mins by LC-MS/MS analysis; format: ADME, cell-free; settings: read-out: Stability
Procedure, shortened: (§5)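 Compound diluted from 10 mM DMSO stock to 1 μM in mouse or human plasma and held at 37 °C in a water bath. Reactions were stopped with acetonitrile at 0, 10, 30, 60 and 90 min. Parent compound was quantified by LC-MS/MS as % remaining.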

Glucocorticoid receptor = target: T1, Glucocorticoid receptor (Homo sapiens, UniProt P04150); test: Effect on glucocorticoid receptor in human HCT116 cells at 10 uM measured up to 48 hrs by Western blot analysis; format: ADME, cell-based; procedure, shortened: as §2
T1 sequence (P04150 whole entry): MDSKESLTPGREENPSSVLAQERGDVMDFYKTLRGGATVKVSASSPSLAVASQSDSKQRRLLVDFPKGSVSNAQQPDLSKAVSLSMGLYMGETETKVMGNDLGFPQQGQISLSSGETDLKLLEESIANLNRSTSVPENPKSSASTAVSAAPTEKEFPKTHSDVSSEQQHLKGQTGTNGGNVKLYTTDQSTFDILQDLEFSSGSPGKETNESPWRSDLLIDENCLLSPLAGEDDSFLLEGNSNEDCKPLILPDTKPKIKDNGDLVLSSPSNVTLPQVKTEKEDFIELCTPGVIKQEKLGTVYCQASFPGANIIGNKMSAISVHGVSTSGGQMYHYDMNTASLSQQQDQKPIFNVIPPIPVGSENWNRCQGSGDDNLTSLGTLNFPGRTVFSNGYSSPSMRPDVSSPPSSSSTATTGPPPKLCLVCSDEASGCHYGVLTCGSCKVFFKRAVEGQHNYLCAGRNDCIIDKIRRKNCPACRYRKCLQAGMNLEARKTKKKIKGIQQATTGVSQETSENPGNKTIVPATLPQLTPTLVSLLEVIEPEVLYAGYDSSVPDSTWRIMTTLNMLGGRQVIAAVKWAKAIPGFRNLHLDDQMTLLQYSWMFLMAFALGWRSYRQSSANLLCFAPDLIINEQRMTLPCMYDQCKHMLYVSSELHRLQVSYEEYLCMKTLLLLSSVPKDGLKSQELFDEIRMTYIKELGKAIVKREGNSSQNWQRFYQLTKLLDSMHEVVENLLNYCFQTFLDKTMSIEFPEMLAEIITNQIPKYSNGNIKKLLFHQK

[8] = Clearance in mouse liver microsomes at 10 uM preincubated for 5 mins followed by NADPH addition by LC-MS/MS analysis; format: ADME, Microsome; settings: read-out: CLH; procedure, shortened: as §1
[9] = Stability of the compound in human plasma assessed as parent compound remaining at 1 uM measured after 10 mins by LC-MS/MS analysis; format: ADME, cell-free; settings: read-out: Stability; procedure, shortened: as §5
[10] = MRT in tumor of human HCT116 cells xenografted BALB/c mouse at 80 mg/kg administered as single dose by LC-MS/MS analysis; format: ADME, organism-based, Neoplasm; procedure, shortened: as §4
[11] = Stability of the compound in human plasma assessed as parent compound remaining at 1 uM measured after 30 mins by LC-MS/MS analysis; format: ADME, cell-free; settings: read-out: Stability; procedure, shortened: as §5
[12] = Clearance in human liver microsomes at 10 uM preincubated for 5 mins followed by NADPH addition by LC-MS/MS analysis; format: ADME, Microsome; settings: read-out: CLH; procedure, shortened: as §1
[13] = Stability of the compound in mouse plasma assessed as parent compound remaining at 1 uM measured after 90 mins by LC-MS/MS analysis; format: ADME, cell-free; settings: read-out: Stability; procedure, shortened: as §5
[14] = AUC (0 to t) in plasma of human HCT116 cells xenografted BALB/c mouse at 80 mg/kg, po administered as single dose by LC-MS/MS analysis; format: ADME, organism-based; procedure, shortened: as §3
[15] = Half life in plasma of human HCT116 cells xenografted BALB/c mouse at 80 mg/kg, po administered as single dose by LC-MS/MS analysis; format: ADME, organism-based
Procedure, shortened: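 Single oral dose of 80 mg/kg given to BALB/c nude mice (n = 6 per group) carrying flank HCT116 xenografts. Blood and tumor were collected at 0, 0.25, 0.5, 1, 2, 4, 8, 12 and 24 h. Blood went into heparinized tubes and was spun at 3000 rpm for 10 min to give plasma. Samples were stored at -80 °C, then drug levels in plasma and tumor were measured by LC-MS/MS.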

Heat shock protein HSP90 = Heat shock protein HSP90 (Homo sapiens, UniProt P07900+P08238); test: Inhibition of recombinant full-length HSP90 ATPase activity N-terminal domain (9 to 236 residues) (unknown origin) expressed in Escherichia coli BL21 (DE3) measured after 1 hr by ADP hunter plus assay

**Q.** For `Cc1cc(C)c(S(=O)(=O)N(CC(=O)O)c2ccc(Nc3ccnc(N4CCNCC4)n3)cc2)c(C)c1`, which half-life at 10 µM [1] is on record?
**A.** Its half-life at 10 µM is 1.6 h.

**Q.** What about the Activity (HCT-116) of the same compound?
**A.** The Activity was “Non-Toxic”.

**Q.** And the Cmax [2]?
**A.** Its Cmax is 308 µg/mL.

**Q.** And the Tmax [3]?
**A.** Its Tmax is 1 h.

**Q.** And the Cmax [4]?
**A.** Its Cmax is 50 µg/mL.

**Q.** What about the pIC50 (A549) of the same compound?
**A.** The pIC50 was under 4.30.

**Q.** And the half-life at 10 µM [5]?
**A.** Its half-life at 10 µM is 2.08 h.

**Q.** What about the Activity [6] of the same compound?
**A.** The Activity was “Non-Toxic”.

**Q.** And the remaining at 1.5 h, 1 µM [7]?
**A.** Its remaining at 1.5 h, 1 µM is 103%.

**Q.** And the Activity (Glucocorticoid receptor)?
**A.** Its Activity is “Non-Toxic”.

**Q.** And the microsomal CLint at 10 µM [8]?
**A.** Its microsomal CLint at 10 µM is 10.3 µL/min/mg.

**Q.** And the remaining at 10 min, 1 µM [9]?
**A.** The remaining at 10 min, 1 µM was 98%.

**Q.** What about the MRT [10] of the same compound?
**A.** The MRT was 6.02 h.

**Q.** What about the remaining at 0.5 h, 1 µM [11] of the same compound?
**A.** The remaining at 0.5 h, 1 µM was 104%.

**Q.** And the microsomal CLint at 10 µM [12]?
**A.** The microsomal CLint at 10 µM was 8.97 µL/min/mg.

**Q.** And the remaining at 1.5 h, 1 µM [13]?
**A.** The remaining at 1.5 h, 1 µM was 105%.

**Q.** And the AUC(0-t) [14]?
**A.** Its AUC(0-t) is 533 µg·h/mL.

**Q.** What about the half-life [15] of the same compound?
**A.** The half-life was 1.46 h.

**Q.** What about the IC50 (Heat shock protein HSP90) of the same compound?
**A.** The IC50 was over 100 µM.
